{"data": "Measured values from different studies", "target": "LIM domain kinase 2 (LIMK2, Homo sapiens, UniProt P53671)"}
{"Structure (SMILES)": "COc1cc(-c2cn(C3CCc4c(F)cccc4N(CC(F)(F)F)C3=O)nn2)ccc1-n1cnc(C)c1 (stereo not shown)", "test": "cell-free assay, competition with immobilised ligand", "conditions": "1 µM", "remaining binding [%]": 100}
{"Structure (SMILES)": "COc1ncc2cc3ccccc3nc2c1C#N", "test": "cell-free assay, competition with immobilised ligand", "conditions": "5 µM", "remaining binding [%]": 91}
{"Structure (SMILES)": "CN(C)c1ncc(F)c(-c2cnn3ncccc23)n1", "test": "binding", "conditions": "1 µM", "remaining binding [%]": 82}
{"Structure (SMILES)": "O=C(c1ccc(Nc2ncc(Cl)c(-c3cc4ccccc4s3)n2)cc1)N1CCC(N2CCCC2)CC1", "test": "binding, competition with immobilised ligand", "conditions": "1 µM", "remaining binding [%]": 30}
{"Structure (SMILES)": "C=CC(=O)N1CCC(C(=O)NCC(=O)N2CCN(c3nc(-c4cnc(N)nc4C(F)F)nc(N4CCOCC4)n3)CC2)CC1", "test": "binding, competition with immobilised ligand", "conditions": "1 µM", "remaining binding [%]": 97}
{"Structure (SMILES)": "Cc1cnn2ncc(-c3ccnc(N(C)C)n3)c2c1", "test": "binding", "conditions": "1 µM", "remaining binding [%]": 94}
{"Structure (SMILES)": "O=C(NCCCN1CCOCC1)c1ccc(Nc2nccc(-c3cc4ccccc4s3)n2)cc1", "test": "binding, competition with immobilised ligand", "conditions": "1 µM", "remaining binding [%]": 59}
{"Structure (SMILES)": "CNCc1ccccc1-c1csc([C@@H](C)Nc2nc(C)nc3cc(OC)c(OC)cc23)c1", "test": "cell-free assay, competition with immobilised ligand", "conditions": "1 µM", "remaining binding [%]": 96}
{"Structure (SMILES)": "CN(CCCC(F)(F)F)c1nccc(-c2cnn3ncccc23)n1", "test": "binding", "conditions": "1 µM", "remaining binding [%]": 95}
{"Structure (SMILES)": "O=C(NCCCN1CCOCC1)c1ccc(Nc2ncc(Cl)c(-c3ccc(Cl)s3)n2)cc1", "test": "binding, competition with immobilised ligand", "conditions": "1 µM", "remaining binding [%]": 83}
{"Structure (SMILES)": "O=C(NCC1CCOCC1)c1n[nH]cc1NC(=O)c1c(F)cccc1F", "test": "binding, competition with immobilised ligand", "conditions": "1 µM", "remaining binding [%]": 97}
{"Structure (SMILES)": "COc1cnc(Nc2cccc(S(N)(=O)=O)c2)nc1N1CCN(c2ccccc2)C(=O)C1", "test": "binding, competition with immobilised ligand", "conditions": "1 µM", "remaining binding [%]": 100}
{"Structure (SMILES)": "CCN1CCN(Cc2ccc(C(=O)Nc3ccc(C)c(Oc4ccc5c(c4)CC(=O)N5)c3)cc2C(F)(F)F)CC1", "test": "binding, competition with immobilised ligand", "conditions": "1 µM", "remaining binding [%]": 100}
{"Structure (SMILES)": "O=C(Nc1ccc(Oc2ccc(F)cc2)cc1)N1CCc2ncccc2[C@H]1c1ccc(F)cc1", "test": "cell-free assay, competition with immobilised ligand", "conditions": "1 µM", "remaining binding [%]": 93}
{"Structure (SMILES)": "CN(C)c1nccc(-c2cnn3ncccc23)n1", "test": "binding", "conditions": "1 µM", "remaining binding [%]": 97}
{"Structure (SMILES)": "O=c1nc(-c2ccccn2)sc2ccccc12", "test": "binding, competition with immobilised ligand", "conditions": "1 µM", "remaining binding [%]": 100}
{"Structure (SMILES)": "C[C@@H]1CCN(c2nccc(-c3cnn4ncccc34)n2)C1", "test": "binding", "conditions": "1 µM", "remaining binding [%]": 87}
{"Structure (SMILES)": "CNC(=O)c1ccc(Nc2ncc(C(F)(F)F)c(NCc3nccnc3N(C)S(C)(=O)=O)n2)cc1", "test": "cell-free assay, competition with immobilised ligand", "conditions": "0.1 µM", "remaining binding [%]": 87}
{"Structure (SMILES)": "COc1ccnn2ncc(-c3ccnc(N(C)C)n3)c12", "test": "binding", "conditions": "1 µM", "remaining binding [%]": 82}
{"Structure (SMILES)": "COc1cnc(Nc2cccc(S(N)(=O)=O)c2)nc1N1CCN(c2ccccc2)CC1", "test": "binding, competition with immobilised ligand", "conditions": "1 µM", "remaining binding [%]": 96}
{"Structure (SMILES)": "CCC(=O)N[C@H]1CC[C@@H](C(=O)N(C)c2ccc(-c3nc4ccccc4o3)cc2)C1", "test": "cell-free assay, competition with immobilised ligand", "conditions": "1 µM", "remaining binding [%]": 100}
{"Structure (SMILES)": "N[C@H]1CCN(c2nccc(-c3cnn4ncccc34)n2)C1", "test": "binding", "conditions": "1 µM", "remaining binding [%]": 100}
